In ChEMBL document CHEMBL1149899 (J Med Chem, 2008):
Converted amounts (≈) assume the structure as drawn.

Experiments:
[1] = Inhibition of ATPase activity of yeast Hsp90; design: species or system Saccharomyces cerevisiae
[2] = Antitumor activity against human BXF 1218L cells; type: functional, cell-based
Procedure, shortened: (§1)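 Panel of 38 human solid-tumour cell lines, each tested in a monolayer proliferation assay. Growth inhibition was expressed as IC50 and IC70 values. Testing was run at Oncotest.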

[3] = Antitumor activity against human BXF T24 cells; type: functional, cell-based; settings: T-24; procedure, shortened: as §1
[4] = Antitumor activity against human CNXF 498NL cells; type: functional, cell-based; procedure, shortened: as §1
SF-268 = assay: Antitumor activity against human CNXF SF268 cells; type: functional, cell-based; procedure, shortened: as §1
[5] = Antitumor activity against human CXF HCT116 cells; type: functional, cell-based; settings: HCT-116; procedure, shortened: as §1
[6] = Antitumor activity against human CXF HT29 cells; type: functional, cell-based; settings: HT-29; procedure, shortened: as §1
SW-620 = assay: Antitumor activity against human CXF SW620 cells; type: functional, cell-based; procedure, shortened: as §1
[7] = Antitumor activity against human GXF 251L cells; type: functional, cell-based; procedure, shortened: as §1
[8] = Antitumor activity against human HNXF 536L cells; type: functional, cell-based; procedure, shortened: as §1
[9] = Antitumor activity against human OVXF 1619L cells; type: functional, cell-based; procedure, shortened: as §1
[10] = Antitumor activity against human LXF 1121L cells; type: functional, cell-based; procedure, shortened: as §1
[11] = Antitumor activity against human LXF 289L cells; type: functional, cell-based; procedure, shortened: as §1
[12] = Antitumor activity against human LXF 526L cells; type: functional, cell-based; procedure, shortened: as §1
[13] = Antitumor activity against human LXF 529L cells; type: functional, cell-based; procedure, shortened: as §1
[14] = Antitumor activity against human LXF 629L cells; type: functional, cell-based; procedure, shortened: as §1
[15] = Antitumor activity against human LXF H640 cells; type: functional, cell-based; procedure, shortened: as §1
[16] = Antitumor activity against human MAXF 401NL cells; type: functional, cell-based; procedure, shortened: as §1
MCF7 = assay: Antitumor activity against human MAXF MCF7 cells; type: functional, cell-based; procedure, shortened: as §1
[17] = Antitumor activity against human MEXF 276L cells; type: functional, cell-based; settings: MEXF276L; procedure, shortened: as §1
[18] = Antitumor activity against human MEXF 394NL cells; type: functional, cell-based; procedure, shortened: as §1
[19] = Antitumor activity against human MEXF 462NL cells; type: functional, cell-based; procedure, shortened: as §1
[20] = Antitumor activity against human MEXF 514L cells; type: functional, cell-based; procedure, shortened: as §1
[21] = Antitumor activity against human MEXF 520L cells; type: functional, cell-based; procedure, shortened: as §1
[22] = Antitumor activity against human OVXF 899L cells; type: functional, cell-based; procedure, shortened: as §1
OVCAR-3 = assay: Antitumor activity against human OVCAR-3 cells; type: functional, cell-based; procedure, shortened: as §1
[23] = Antitumor activity against human PAXF 165L cells; type: functional, cell-based; procedure, shortened: as §1
[24] = Antitumor activity against human PAXF PANC1 cells; type: functional, cell-based; settings: PANC-1; procedure, shortened: as §1
CWR22R = assay: Antitumor activity against human PRXF 22RV1 cells; type: functional, cell-based; procedure, shortened: as §1
DU-145 [25] = assay: Antitumor activity against human PRXF DU145 cells; type: functional, cell-based; procedure, shortened: as §1
[26] = Antitumor activity against human PRXF LNCAP cells; type: functional, cell-based; procedure, shortened: as §1
[27] = Antitumor activity against human PXF 1752L cells; type: functional, cell-based; procedure, shortened: as §1
[28] = Antitumor activity against human RXF 1781L cells; type: functional, cell-based; procedure, shortened: as §1
[29] = Antitumor activity against human RXF 393NL cells; type: functional, cell-based; procedure, shortened: as §1
[30] = Antitumor activity against human RXF 486L cells; type: functional, cell-based; procedure, shortened: as §1
[31] = Antitumor activity against human RXF 944L cells; type: functional, cell-based; procedure, shortened: as §1
UO-31 = assay: Antitumor activity against human RXF UO31 cells; type: functional, cell-based; procedure, shortened: as §1
[32] = Antitumor activity against human […] 1138L cells; type: functional, cell-based; procedure, shortened: as §1
DU-145 [33] = assay: Degradation of ErbB2 in human DU145 cell lysate by Western blot; type: functional, cell-based
Procedure, shortened: (§2)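 DU145 prostate cancer cells were exposed to 1 or 10 µM, with time points including 48 and 96 h. Cell lysates were probed by Western blot for ErbB2, cRaf1, Hsp90 and Hsp70.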

DU-145 [34] = assay: Degradation of cRaf1 in human DU145 cell lysate by Western blot; type: functional, cell-based; procedure, shortened: as §2
DU-145 [35] = assay: Antitumor activity against human DU145 tumor xenografted mouse at 10 mg/kg, ip measured on day 31; type: functional; settings: route intraperitoneal
DU-145 [36] = assay: Antitumor activity against human DU145 tumor xenografted mouse assessed delay for tumor doubling time at 10 mg/kg, ip; type: functional; settings: route intraperitoneal
DU-145 [37] = assay: Antitumor activity against human DU145 tumor xenografted mouse assessed delay for tumor quadrupling time at 10 mg/kg, ip; type: functional; settings: route intraperitoneal
Mus musculus = assay: Toxicity in human DU145 cells xenografted mouse assessed as loss of body weight at 10 mg/kg, ip on day 3; type: organism-based, DU-145; design: dose 10 mg/kg, route intraperitoneal; settings: in vivo
[38] = Antitumor activity against human PRXF PC3M cells; type: functional, cell-based; settings: PC-3M; procedure, shortened: as §1

Question: What does the source list for `CO[C@H]1[C@@H](OC)C[C@H](C)[C@@H](OC)C2=CC(=O)C=C(NC(=O)/C(C)=C/C=C\[C@H](C)[C@@H](OC(N)=O)/C(C)=C/[C@@H]1C)C2=O` [MACBECIN]?
Answer: IC50 [1]: 2000 nM; IC50 [2]: < 0.01 µg/mL; IC70 [2]: < 0.01 µg/mL; IC90 [2]: 37.3 µg/mL (≈ 66.7 µM); IC50 [3]: 1.6 µg/mL (≈ 2.87 µM); IC70 [3]: 4.56 µg/mL (≈ 8.16 µM); IC90 [3]: 35.9 µg/mL (≈ 64.3 µM); IC50 [4]: < 0.01 µg/mL; IC70 [4]: 0.857 µg/mL (≈ 1.53 µM); IC90 [4]: 27.8 µg/mL (≈ 49.8 µM); IC50 (SF-268): 0.527 µg/mL (≈ 0.943 µM); IC70 (SF-268): 1.97 µg/mL (≈ 3.52 µM); IC90 (SF-268): 7.63 µg/mL (≈ 13.7 µM); IC50 [5]: 0.923 µg/mL (≈ 1.65 µM); IC70 [5]: 6.06 µg/mL (≈ 10.8 µM); IC90 [5]: 51.8 µg/mL (≈ 92.7 µM); IC50 [6]: < 0.01 µg/mL; IC70 [6]: 0.292 µg/mL (≈ 0.523 µM); IC90 [6]: 7.2 µg/mL (≈ 12.9 µM); IC50 (SW-620): < 0.01 µg/mL; IC70 (SW-620): < 0.01 µg/mL; IC90 (SW-620): 7.36 µg/mL (≈ 13.2 µM); IC50 [7]: 3.73 µg/mL (≈ 6.67 µM); IC70 [7]: 25.1 µg/mL (≈ 45 µM); IC90 [7]: 93.6 µg/mL (≈ 168 µM); IC50 [8]: 1.61 µg/mL (≈ 2.89 µM); IC70 [8]: 4.22 µg/mL (≈ 7.55 µM); IC90 [8]: 11 µg/mL (≈ 19.7 µM); IC50 [9]: 1.56 µg/mL (≈ 2.79 µM); IC70 [9]: 9.15 µg/mL (≈ 16.4 µM); IC90 [9]: > 100 µg/mL; IC50 [10]: 0.048 µg/mL (≈ 0.0859 µM); IC70 [10]: 1 µg/mL (≈ 1.79 µM); IC90 [10]: 60 µg/mL (≈ 107 µM); IC50 [11]: 27.7 µg/mL (≈ 49.6 µM); IC70 [11]: 59 µg/mL (≈ 106 µM); IC90 [11]: 125 µg/mL (≈ 224 µM); IC50 [12]: 6.45 µg/mL (≈ 11.5 µM); IC70 [12]: 41.2 µg/mL (≈ 73.8 µM); IC90 [12]: 242 µg/mL (≈ 434 µM); IC50 [13]: 8.19 µg/mL (≈ 14.7 µM); IC70 [13]: 25.6 µg/mL (≈ 45.9 µM); IC90 [13]: 73 µg/mL (≈ 131 µM); IC50 [14]: 0.005 µg/mL (≈ 0.00895 µM); IC70 [14]: 30.6 µg/mL (≈ 54.8 µM); IC90 [14]: 114 µg/mL (≈ 204 µM); IC50 [15]: 2.11 µg/mL (≈ 3.78 µM); IC70 [15]: 7.33 µg/mL (≈ 13.1 µM); IC90 [15]: 61.6 µg/mL (≈ 110 µM); IC50 [16]: < 0.01 µg/mL; IC70 [16]: < 0.01 µg/mL; IC90 [16]: < 100 µg/mL; IC50 (MCF7): 0.158 µg/mL (≈ 0.283 µM); IC70 (MCF7): 3.32 µg/mL (≈ 5.95 µM); IC90 (MCF7): 79.4 µg/mL (≈ 142 µM); IC50 [17]: 13.9 µg/mL (≈ 24.9 µM); IC70 [17]: 51.8 µg/mL (≈ 92.7 µM); IC90 [17]: 193 µg/mL (≈ 346 µM); IC50 [18]: < 0.01 µg/mL; IC70 [18]: < 0.01 µg/mL; IC90 [18]: 31.6 µg/mL (≈ 56.6 µM); IC50 [19]: 0.456 µg/mL (≈ 0.816 µM); IC70 [19]: 1.97 µg/mL (≈ 3.52 µM); IC90 [19]: 41.2 µg/mL (≈ 73.8 µM); IC50 [20]: 7.8 µg/mL (≈ 14 µM); IC70 [20]: 25.7 µg/mL (≈ 46 µM); IC90 [20]: 83.8 µg/mL (≈ 150 µM); IC50 [21]: 9.34 µg/mL (≈ 16.7 µM); IC70 [21]: 26.4 µg/mL (≈ 47.3 µM); IC90 [21]: 73.6 µg/mL (≈ 132 µM); IC50 [22]: 16.2 µg/mL (≈ 29 µM); IC70 [22]: 47.2 µg/mL (≈ 84.6 µM); IC90 [22]: 138 µg/mL (≈ 247 µM); IC50 (OVCAR-3): 1.24 µg/mL (≈ 2.22 µM); IC70 (OVCAR-3): 3.62 µg/mL (≈ 6.47 µM); IC90 (OVCAR-3): 10.6 µg/mL (≈ 18.9 µM); IC50 [23]: 4.16 µg/mL (≈ 7.44 µM); IC70 [23]: 19.3 µg/mL (≈ 34.6 µM); IC90 [23]: > 100 µg/mL; IC50 [24]: 0.577 µg/mL (≈ 1.03 µM); IC70 [24]: 3.59 µg/mL (≈ 6.43 µM); IC90 [24]: 139 µg/mL (≈ 249 µM); IC50 (CWR22R): 0.189 µg/mL (≈ 0.338 µM); IC70 (CWR22R): 1.86 µg/mL (≈ 3.33 µM); IC90 (CWR22R): 31.6 µg/mL (≈ 56.6 µM); IC50 (DU-145 [25]): < 0.01 µg/mL; IC70 (DU-145 [25]): < 0.01 µg/mL; IC90 (DU-145 [25]): 2.37 µg/mL (≈ 4.24 µM); IC50 [26]: 0.008 µg/mL (≈ 0.0143 µM); IC70 [26]: 14.2 µg/mL (≈ 25.5 µM); IC90 [26]: > 100 µg/mL; IC50 [27]: 16.6 µg/mL (≈ 29.7 µM); IC70 [27]: 41.7 µg/mL (≈ 74.6 µM); IC90 [27]: 105 µg/mL (≈ 187 µM); IC50 [28]: 4.33 µg/mL (≈ 7.75 µM); IC70 [28]: 25.9 µg/mL (≈ 46.4 µM); IC90 [28]: 127 µg/mL (≈ 227 µM); IC50 [29]: 0.297 µg/mL (≈ 0.532 µM); IC70 [29]: 5.18 µg/mL (≈ 9.27 µM); IC90 [29]: 57.8 µg/mL (≈ 103 µM); IC50 [30]: 6.72 µg/mL (≈ 12 µM); IC70 [30]: 20.5 µg/mL (≈ 36.8 µM); IC90 [30]: 86.6 µg/mL (≈ 155 µM); IC90 [31]: 10 µg/mL (≈ 17.9 µM); IC50 (UO-31): 2.4 µg/mL (≈ 4.3 µM); IC70 (UO-31): 4.99 µg/mL (≈ 8.94 µM); IC90 (UO-31): 100 µg/mL (≈ 179 µM); IC50 [32]: 3.35 µg/mL (≈ 5.99 µM); IC70 [32]: 11.1 µg/mL (≈ 19.9 µM); IC90 [32]: 90.1 µg/mL (≈ 161 µM); Activity (DU-145 [33]): Dose-dependent effect; Activity (DU-145 [34]): Dose-dependent effect; T/C (DU-145 [35]): 32.2%; Time (DU-145 [36]): 2.3 days; Time (DU-145 [37]): 20.4 days; Activity (Mus musculus): 5.3%; IC50 [38]: 0.009 µg/mL (≈ 0.0161 µM); IC70 [38]: 1.41 µg/mL (≈ 2.53 µM); IC90 [38]: 19.9 µg/mL (≈ 35.7 µM)
